Experimental data reported in ChEMBL document CHEMBL1152557, “Solution-phase parallel synthesis of substituted chalcones and their antiparasitary activity against Giardia lamblia” (Bioorg Med Chem, 2009).
Values after ≈ are worked out from the molar mass of the structure shown. Active and inactive are the calls of the source. No cut-off for these calls is given here.

How the values were obtained:
Assay type in all cases: functional, organism-based
Giardia intestinalis [1] = test: Antigiardial activity against Giardia lamblia WB (ATCC 30957) trophozoites after 24 hrs by trypan blue assay; details: Giardia duodenalis; for LC50: read-out: LD50 (the source's name)
Outline: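 Mid-log trophozoites, ice-chilled 20 min and counted by hemocytometer, 1.5 × 10⁵ cells per well in 1.5 mL final volume, incubated 24 h at 37 °C with compounds (DMSO stock diluted in medium, DMSO ≤5% v/v) at 100 µg/mL, then 1–100 µg/mL for selected ones. Metronidazole 1–5 µg/mL and DMSO controls. Plates ice-chilled 20 min, cells resuspended, counted. Mortality by trypan blue staining and absence of motility. IC50 and LD50 by probit analysis.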

Enterococcus faecalis = test: Antimicrobial activity against Enterococcus faecalis ATCC 29212 up to 100 ug/mL by broth microdilution assay
Staphylococcus aureus = test: Antimicrobial activity against Staphylococcus aureus ATCC 29213 up to 100 ug/mL by broth microdilution assay
Pseudomonas aeruginosa = test: Antimicrobial activity against Pseudomonas aeruginosa ATCC 27853 up to 100 ug/mL by broth microdilution assay
Escherichia coli = test: Antimicrobial activity against Escherichia coli ATCC 25922 up to 100 ug/mL by broth microdilution assay
Giardia intestinalis [2] = test: Antigiardial activity against Giardia lamblia WB (ATCC 30957) trophozoites assessed as mild activity after 24 hrs by trypan blue assay; details: Giardia duodenalis
Outline: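 Mid-log trophozoites chilled on ice 20 min, resuspended and counted by hemocytometer; 1.5 × 10⁵ cells per well, final volume 1.5 mL, incubated 24 h at 37 °C with compound (DMSO stock diluted in medium, DMSO ≤5% v/v) at 100 µg/mL. Plates re-chilled on ice 20 min before counting. Mortality from trypan blue staining plus loss of motility. Controls: metronidazole 1–5 µg/mL, DMSO vehicle.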

With `COc1ccc(C(=O)/C=C/c2ccccc2F)cc1` the IC50 (Giardia intestinalis [1]) was 12.7 µg/mL (≈ 49.6 µM), the LC50 (Giardia intestinalis [1]) was 1.99 µg/mL (≈ 7.77 µM) and the Activity (Enterococcus faecalis) was “inactive”. For the same compound, the Activity (Staphylococcus aureus) was “inactive”, the Activity (Pseudomonas aeruginosa) was “inactive” and the Activity (Escherichia coli) was “inactive”.

In the case of `COc1ccc(/C=C/C(=O)c2ccc(OC)cc2)cc1`, the Activity (Enterococcus faecalis) is reported as “inactive”, the Activity (Staphylococcus aureus) is reported as “inactive” and the Activity (Pseudomonas aeruginosa) is reported as “inactive”. The Activity (Escherichia coli) was “inactive” and the Activity (Giardia intestinalis [2]) was “Active”.

`Cc1ncc([N+](=O)[O-])n1CCO` [METRONIDAZOLE] was tested, and the IC50 (Giardia intestinalis [1]) was 2.88 µg/mL (≈ 16.8 µM) and the LC50 (Giardia intestinalis [1]) was 1.63 µg/mL (≈ 9.52 µM).

`COc1ccc(C(=O)/C=C/c2ccc(Cl)cc2)cc1` was tested, and the IC50 (Giardia intestinalis [1]) was 15 µg/mL (≈ 55.1 µM), the LC50 (Giardia intestinalis [1]) was 7.52 µg/mL (≈ 27.6 µM) and the Activity (Enterococcus faecalis) was “inactive”. The Activity (Staphylococcus aureus) was “inactive”, the Activity (Pseudomonas aeruginosa) was “inactive” and the Activity (Escherichia coli) was “inactive”.

With `COc1ccc(C(=O)/C=C/c2ccccc2)cc1` the Activity (Enterococcus faecalis) was “inactive”, the Activity (Staphylococcus aureus) was “inactive” and the Activity (Pseudomonas aeruginosa) was “inactive”. For the same compound, the Activity (Escherichia coli) was “inactive” and the Activity (Giardia intestinalis [2]) was “Active”.

In the case of `COc1ccc(/C=C/C(=O)c2ccccc2)cc1`, the Activity (Enterococcus faecalis) is reported as “inactive”, the Activity (Staphylococcus aureus) is reported as “inactive” and the Activity (Pseudomonas aeruginosa) is reported as “inactive”. For the same compound, the Activity (Escherichia coli) was “inactive” and the Activity (Giardia intestinalis [2]) was “Active”.

For `Cc1ccc(/C=C/C(=O)c2ccc(F)cc2)cc1`, the IC50 (Giardia intestinalis [1]) was 15.3 µg/mL (≈ 63.7 µM), the LC50 (Giardia intestinalis [1]) was 9.67 µg/mL (≈ 40.2 µM) and the Activity (Enterococcus faecalis) was “inactive”. For the same compound, the Activity (Staphylococcus aureus) was “inactive”, the Activity (Pseudomonas aeruginosa) was “inactive” and the Activity (Escherichia coli) was “inactive”.

With `Cc1ccc(/C=C/C(=O)c2ccccc2)cc1` the Activity (Enterococcus faecalis) was “inactive”, the Activity (Staphylococcus aureus) was “inactive” and the Activity (Pseudomonas aeruginosa) was “inactive”. For the same compound, the Activity (Escherichia coli) was “inactive” and the Activity (Giardia intestinalis [2]) was “Active”.

For `COc1ccc(C(=O)/C=C/c2ccc(OC)cc2OC)cc1`, the Activity (Enterococcus faecalis) was “inactive”, the Activity (Staphylococcus aureus) was “inactive” and the Activity (Pseudomonas aeruginosa) was “inactive”. The Activity (Escherichia coli) was “inactive” and the Activity (Giardia intestinalis [2]) was “Active”.

In the case of `COc1ccc(/C=C/C(=O)c2ccc(Cl)cc2)cc1`, the Activity (Enterococcus faecalis) is reported as “inactive”, the Activity (Staphylococcus aureus) is reported as “inactive” and the Activity (Pseudomonas aeruginosa) is reported as “inactive”. For the same compound, the Activity (Escherichia coli) was “inactive” and the Activity (Giardia intestinalis [2]) was “Active”.
